Data: ChEMBL document CHEMBL1157805, “Virtual screening, selection and development of a benzindolone structural scaffold for inhibition of lumazine synthase” (Bioorg Med Chem, 2010)
Active and inactive are the calls of the source. No cut-off for these calls is given here.

Assays:
[1] = molecular target: 6,7-dimethyl-8-ribityllumazine synthase (Mycobacterium tuberculosis) (UniProt P9WHE9); assay: Mixed Inhibition of Mycobacterium tuberculosis recombinant lumazine synthase
Method in brief: (§1)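 Recombinant M. tuberculosis lumazine synthase (2 μM) in 100 mM Tris-HCl pH 7.0, 100 mM NaCl, 5 mM DTT, 2% DMSO. Dihydroxybutanone phosphate was fixed at 100 μM, pyrimidinedione substrate varied 3–100 μM, and inhibitor 0–200 μM. Reactions were started with the pyrimidinedione substrate. Lumazine formation was read at 408 nm for 30 min at 27 °C. Velocity–substrate data were fitted by nonlinear regression to alternative inhibition models.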

[2] = system: Mycobacterium tuberculosis; assay: Activity at Mycobacterium tuberculosis recombinant riboflavin synthase after 30 mins by fluorescence assay
Method in brief: (§2)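 Recombinant M. tuberculosis riboflavin synthase (1 μM) in 100 mM Tris-HCl pH 7.0, 100 mM NaCl, 5 mM DTT, 2% DMSO. 6,7-Dimethyl-8-ribityllumazine substrate was varied 3–60 μM and inhibitor 0–200 μM. Reactions were started with substrate. Riboflavin formation was monitored at 470 nm for 30 min at 27 °C. Velocity–substrate data for all inhibitor levels were fitted by nonlinear regression to alternative inhibition models.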

[3] = system: Mycobacterium tuberculosis; assay: Uncompetitive inhibition of Mycobacterium tuberculosis recombinant riboflavin synthase; method in brief: as §2
[4] = molecular target: 6,7-dimethyl-8-ribityllumazine synthase (Mycobacterium tuberculosis) (UniProt P9WHE9); assay: Uncompetitive inhibition of Mycobacterium tuberculosis recombinant lumazine synthase; method in brief: as §1

Chain of 6,7-dimethyl-8-ribityllumazine synthase (Mycobacterium tuberculosis) (P9WHE9 whole entry): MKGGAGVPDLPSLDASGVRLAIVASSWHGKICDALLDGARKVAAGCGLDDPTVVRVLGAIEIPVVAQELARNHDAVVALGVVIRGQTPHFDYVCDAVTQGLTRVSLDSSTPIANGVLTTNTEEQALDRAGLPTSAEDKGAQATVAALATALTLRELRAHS

Row | SMILES | inhibition [1] | kcat [2] [min⁻¹] | inhibition [3] | inhibition [4]
1 | O=C1Nc2ccc(S(=O)(=O)NCCCCC(F)(F)P(=O)(O)O)c3cccc1c23 | Active | – | – | –
2 | CCOC(=O)C(=O)Nc1c(Cl)[nH]c(=O)[nH]c1=O | Active | 0.34 | Active | –
3 | O=C1Nc2ccc(S(=O)(=O)NCCCCCCOP(=O)(O)O)c3cccc1c23 | – | 0.56 | Active | Active
4 | O=C1Nc2ccc(S(=O)(=O)NCCCOP(=O)(O)O)c3cccc1c23 | Active | 0.28 | – | –
5 | O=C1Nc2ccc(S(=O)(=O)NCCCCCOP(=O)(O)O)c3cccc1c23 | – | 0.56 | Active | Active
6 | O=C1Nc2ccc(S(=O)(=O)NCCCCOP(=O)(O)O)c3cccc1c23 | Active | 0.29 | – | –
7 | O=C1Nc2ccc(S(=O)(=O)NCCOP(=O)(O)O)c3cccc1c23 | – | 0.3 | – | –
